Here are results for four molecules from ChEMBL document CHEMBL4765345, “Design, synthesis, and biological evaluation of dual targeting inhibitors of histone deacetylase 6/8 and bromodomain BRPF1” (Eur J Med Chem, 2020).

Data set [1] relates to HL-60. In words: Antiproliferative activity against human HL60 assessed as reduction in cell growth at 20 uM by CellTiter-non radioactive cell proliferation assay. The data set is classed as functional.
For data set [2], the system named is THP-1. In words: Antiproliferative activity against human THP-1 assessed as reduction in cell growth at 100 uM by CellTiter-non radioactive cell proliferation assay. It counts as functional.
In data set [3] the test system is HL-60. The data set is described as follows: Antiproliferative activity against human HL60 assessed as reduction in cell growth at 4 uM by CellTiter-non radioactive cell proliferation assay. The data set is classed as functional. In a few lines:
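HL60 cells plated at 5000 per well and given inhibitor or DMSO vehicle immediately. Compounds diluted from 200x DMSO stocks; three replicates per concentration. Growth read by CellTiter 96 Aqueous (MTS) assay. GI50 is the concentration cutting metabolically active cells by 50% versus DMSO control, taken from absorbance against log concentration.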

For data set [4], the system named is HL-60. In words: Antiproliferative activity against human HL60 assessed as reduction in cell growth at 100 uM by CellTiter-non radioactive cell proliferation assay. The data set is classed as functional.
The next data set concerns THP-1 (Homo sapiens). In words: Antiproliferative activity against human THP-1 assessed as reduction in metabolically active cells by CellTiter-non radioactive cell proliferation assay.
In a further data set the test system is HEK293. In words: Cytotoxicity against human HEK293 assessed as reduction in cell viability incubated for 24 hrs by AlamarBlue assay. It counts as cell-based. The note with it: hek293, 24 h. In a few lines:
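HEK293 cells were grown at 37 °C under 5% CO2 in DMEM with 10% FCS and 5 mM glutamine and seeded at 1.5 x 10³ cells per well. Compound at 50 μM was added at once. After 24 h AlamarBlue was added for another 21 h, and fluorescence was read at Ex 560/Em 590 nm. Triplicates over three independent experiments.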
A general note: Alamar Blue is a resazurin reagent that responds to reducing activity.

Data set [5] concerns THP-1. The data set is described as follows: Antiproliferative activity against human THP-1 assessed as reduction in cell growth at 4 uM by CellTiter-non radioactive cell proliferation assay. The data set is classed as functional.
Data set [6] deals with THP-1. In words: Antiproliferative activity against human THP-1 assessed as reduction in cell growth at 20 uM by CellTiter-non radioactive cell proliferation assay. It counts as functional.
The target of data set [7] is T1, Histone deacetylase 1 (Homo sapiens, UniProt Q13547). The data set is described as follows: Inhibition of recombinant human HDAC1 using Z-(Ac)Lys-AMC as substrate after 90 mins by fluorescence based micro plate assay. In a few lines: (§1)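 Recombinant human HDAC1 or HDAC6 incubated 90 min at 37 °C with 10.5 μM ZMAL (Z-(Ac)Lys-AMC) and increasing inhibitor concentrations, using a homogeneous fluorescence assay. Fluorescence read at Ex 390/Em 460 nm.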

Data set [8] concerns THP-1. In words: Antiproliferative activity against human THP-1 assessed as reduction in cell growth at 1 uM by CellTiter-non radioactive cell proliferation assay. The data set is classed as functional.
For another data set, the target named is T2, Histone deacetylase 8 (Homo sapiens, UniProt Q9BY41).
T2 sequence (Q9BY41 whole entry): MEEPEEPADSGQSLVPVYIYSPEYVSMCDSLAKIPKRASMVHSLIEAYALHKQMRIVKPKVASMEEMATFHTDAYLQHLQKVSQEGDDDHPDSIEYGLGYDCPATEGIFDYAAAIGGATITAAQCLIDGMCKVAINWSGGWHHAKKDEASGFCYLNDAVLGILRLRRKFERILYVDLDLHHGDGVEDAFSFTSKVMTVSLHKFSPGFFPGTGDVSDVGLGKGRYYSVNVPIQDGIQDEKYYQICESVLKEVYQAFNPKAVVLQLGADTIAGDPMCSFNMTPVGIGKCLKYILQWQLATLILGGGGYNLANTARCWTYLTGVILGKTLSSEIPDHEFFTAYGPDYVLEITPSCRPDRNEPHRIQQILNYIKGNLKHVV
The data set is described as follows: Inhibition of human recombinant HDAC8 using H2N-Arg-His-Lys(Ac)-Lys(Ac)-AMC as substrate after 90 mins by fluorescence based micro plate assay.

Data set [9] can be described thus: Stability of the compound in phosphate buffer at pH 7.4 measured after 4 days. The data set is classed as physicochemical. The note with it: pH 7.4, 96 h, time 4 day. In a few lines:
(§2)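 Compounds were incubated at 37 °C in DMEM (cellular assay conditions) or in PBS pH 7.4 (in vitro assay conditions) for various times up to 4 days. The parent compound and any hydrolysis products were detected and quantified by HPLC.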

Data set [10] concerns HL-60. In words: Antiproliferative activity against human HL60 assessed as reduction in cell growth at 1 uM by CellTiter-non radioactive cell proliferation assay. It counts as functional.
Data set [11] has as its target T3, Protein deacetylase HDAC6 (Homo sapiens, UniProt Q9UBN7).
T3 sequence (Q9UBN7 whole entry): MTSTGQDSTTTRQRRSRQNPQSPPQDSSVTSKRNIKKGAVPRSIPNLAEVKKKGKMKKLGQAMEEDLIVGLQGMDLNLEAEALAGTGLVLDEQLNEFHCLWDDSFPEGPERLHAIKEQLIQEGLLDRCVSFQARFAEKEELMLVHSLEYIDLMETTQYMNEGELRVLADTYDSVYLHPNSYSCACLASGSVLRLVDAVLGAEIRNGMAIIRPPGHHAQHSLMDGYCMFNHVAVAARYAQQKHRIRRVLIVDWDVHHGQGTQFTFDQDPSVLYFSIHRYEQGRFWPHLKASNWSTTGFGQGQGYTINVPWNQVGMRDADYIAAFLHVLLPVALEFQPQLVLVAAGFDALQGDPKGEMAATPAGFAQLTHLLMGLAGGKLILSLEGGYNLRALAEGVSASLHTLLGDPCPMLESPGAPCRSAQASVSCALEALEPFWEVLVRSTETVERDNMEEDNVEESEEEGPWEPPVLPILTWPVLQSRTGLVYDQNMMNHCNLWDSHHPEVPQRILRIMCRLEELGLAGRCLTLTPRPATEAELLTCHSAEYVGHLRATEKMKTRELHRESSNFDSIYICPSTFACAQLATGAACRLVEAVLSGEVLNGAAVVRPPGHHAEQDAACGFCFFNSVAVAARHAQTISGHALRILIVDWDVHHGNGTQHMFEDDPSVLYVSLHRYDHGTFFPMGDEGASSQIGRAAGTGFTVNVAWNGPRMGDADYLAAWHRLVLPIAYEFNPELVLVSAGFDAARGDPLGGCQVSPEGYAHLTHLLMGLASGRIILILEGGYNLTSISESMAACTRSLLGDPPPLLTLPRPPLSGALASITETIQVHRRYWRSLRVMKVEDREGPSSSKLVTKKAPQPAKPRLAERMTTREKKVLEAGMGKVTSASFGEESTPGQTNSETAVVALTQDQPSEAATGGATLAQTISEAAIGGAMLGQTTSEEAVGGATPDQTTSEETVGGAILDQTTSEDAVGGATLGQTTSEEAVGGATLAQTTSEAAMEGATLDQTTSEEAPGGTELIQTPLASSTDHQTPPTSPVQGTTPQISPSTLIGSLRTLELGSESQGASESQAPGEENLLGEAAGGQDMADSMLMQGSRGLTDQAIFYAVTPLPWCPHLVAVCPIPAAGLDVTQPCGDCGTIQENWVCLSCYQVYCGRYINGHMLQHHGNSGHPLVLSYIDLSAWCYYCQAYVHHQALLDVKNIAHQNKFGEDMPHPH
In words: Inhibition of recombinant human HDAC6 using Z-(Ac)Lys-AMC as substrate after 90 mins by fluorescence based micro plate assay. In a few lines:
as §1

In a further data set the target is T4, Peregrin (Homo sapiens, UniProt P55201).
T4 sequence (P55201 whole entry): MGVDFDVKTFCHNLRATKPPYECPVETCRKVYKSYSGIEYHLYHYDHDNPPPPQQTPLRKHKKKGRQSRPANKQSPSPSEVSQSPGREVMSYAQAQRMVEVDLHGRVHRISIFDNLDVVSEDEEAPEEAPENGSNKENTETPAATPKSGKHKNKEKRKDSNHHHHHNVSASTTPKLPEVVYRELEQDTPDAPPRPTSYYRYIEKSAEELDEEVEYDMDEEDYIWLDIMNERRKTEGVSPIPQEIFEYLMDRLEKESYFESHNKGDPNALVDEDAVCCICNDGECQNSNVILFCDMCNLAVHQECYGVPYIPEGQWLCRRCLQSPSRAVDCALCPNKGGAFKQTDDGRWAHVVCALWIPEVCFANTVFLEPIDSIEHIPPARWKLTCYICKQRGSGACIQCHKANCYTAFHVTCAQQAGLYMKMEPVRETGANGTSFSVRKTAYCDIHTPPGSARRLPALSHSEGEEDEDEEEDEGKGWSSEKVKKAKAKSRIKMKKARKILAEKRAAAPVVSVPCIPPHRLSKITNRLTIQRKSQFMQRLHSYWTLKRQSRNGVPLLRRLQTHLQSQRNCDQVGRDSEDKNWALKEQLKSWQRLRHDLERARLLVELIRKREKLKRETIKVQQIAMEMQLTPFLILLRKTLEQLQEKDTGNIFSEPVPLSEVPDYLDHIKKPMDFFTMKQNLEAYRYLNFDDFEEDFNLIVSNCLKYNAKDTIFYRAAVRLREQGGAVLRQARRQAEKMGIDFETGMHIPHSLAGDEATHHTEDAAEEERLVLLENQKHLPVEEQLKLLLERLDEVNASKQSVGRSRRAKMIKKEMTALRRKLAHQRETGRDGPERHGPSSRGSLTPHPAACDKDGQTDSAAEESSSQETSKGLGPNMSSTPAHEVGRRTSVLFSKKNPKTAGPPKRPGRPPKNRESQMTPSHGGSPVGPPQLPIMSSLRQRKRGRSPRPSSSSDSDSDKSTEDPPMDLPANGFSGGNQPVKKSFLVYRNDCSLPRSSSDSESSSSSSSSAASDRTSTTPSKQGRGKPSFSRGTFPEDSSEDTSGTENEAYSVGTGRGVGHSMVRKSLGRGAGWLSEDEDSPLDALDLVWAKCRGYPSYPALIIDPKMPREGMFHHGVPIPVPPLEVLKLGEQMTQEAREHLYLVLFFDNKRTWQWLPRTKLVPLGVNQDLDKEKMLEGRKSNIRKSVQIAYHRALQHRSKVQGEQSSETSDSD
In words: Binding affinity to BRPF1 (unknown origin) by Isothermal titration calorimetry. In a few lines:
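Isothermal titration calorimetry with recombinant BRPF1 (200–400 μM) in the injection syringe titrated into ligand (20–40 μM) in the sample cell. Kd was fitted from the titrations and reported with its P99 interval.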
In general terms: Isothermal titration calorimetry measures the heat released or taken up as one component is titrated into another.

Data set [12] is described as follows: Chemical stability of the compound in standard cellular assay conditions measured after 4 days. The data set is classed as physicochemical. The note with it: 96 h; time 4 day. The procedure, abridged:
as §2

Data set [13] has as its target T5, Protein deacetylase HDAC6 (Homo sapiens) (UniProt Q9UBN7).
T5 sequence (whole entry): T3 sequence (Q9UBN7 whole entry)
In words: Inhibition of recombinant human HDAC6 at 1 uM using Z-(Ac)Lys-AMC as substrate after 90 mins by fluorescence based micro plate assay. In a few lines: as §1

Data set [14] addresses T1, Histone deacetylase 1. The data set is described as follows: Inhibition of recombinant human HDAC1 at 1 uM using Z-(Ac)Lys-AMC as substrate after 90 mins by fluorescence based micro plate assay. In a few lines: as §1
Data set [15] concerns the target T5, Protein deacetylase HDAC6 (Homo sapiens). The data set is described as follows: Inhibition of recombinant human HDAC6 at 10 uM using Z-(Ac)Lys-AMC as substrate after 90 mins by fluorescence based micro plate assay. The procedure, abridged: as §1
In data set [16] the target is T1, Histone deacetylase 1. In words: Inhibition of recombinant human HDAC1 at 10 uM using Z-(Ac)Lys-AMC as substrate after 90 mins by fluorescence based micro plate assay. The procedure, abridged: as §1
Data set [17] can be described thus: Inhibition of HDAC (unknown origin). More on the design: species or system Homo sapiens.

T1 sequence (Q13547 whole entry): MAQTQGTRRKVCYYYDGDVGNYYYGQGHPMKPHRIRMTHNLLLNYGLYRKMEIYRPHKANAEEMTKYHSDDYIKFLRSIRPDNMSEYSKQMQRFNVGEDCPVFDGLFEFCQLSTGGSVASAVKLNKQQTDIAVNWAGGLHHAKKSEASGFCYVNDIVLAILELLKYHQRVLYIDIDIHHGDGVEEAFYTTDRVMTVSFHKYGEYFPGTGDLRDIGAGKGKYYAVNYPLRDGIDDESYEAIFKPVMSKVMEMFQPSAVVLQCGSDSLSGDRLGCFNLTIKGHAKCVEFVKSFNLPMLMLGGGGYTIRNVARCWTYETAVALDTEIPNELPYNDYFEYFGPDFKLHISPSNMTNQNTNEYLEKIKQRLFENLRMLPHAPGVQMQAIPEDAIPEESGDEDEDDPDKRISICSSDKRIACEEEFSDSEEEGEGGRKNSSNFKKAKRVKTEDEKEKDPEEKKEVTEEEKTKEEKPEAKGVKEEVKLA

In general, inhibition refers to the change of the read-out against control, counted positive when it falls. What is called GI50 is the concentration that inhibits growth by half. Consider `COC(=O)c1ccc(OC)c(S(=O)(=O)Nc2ccc3c(c2)cc(C)c(=O)n3C)c1`, for which the inhibition at 20 µM was found to be 44% with HL-60 [1] and 101% in the data set on THP-1 [6]. Also, the inhibition at 100 µM is 102% in the data set with THP-1 [2] and 66% in the data set with HL-60 [4]. In addition, the inhibition at 4 µM is 39% in the data set on HL-60 [3] and 40% with THP-1 [5]. The GI50 in the data set on THP-1 (Homo sapiens) turned out to be 5500 nM. In the data set with HEK293, the Activity entry is “Non-Toxic”.
The IC50 is the point on the concentration scale where inhibition reaches its midpoint. What is called Kd is the concentration at which binding is half-saturated. As to `Cc1cc2cc(NS(=O)(=O)Cc3ccc(C(=O)NO)cc3)ccc2n(C)c1=O`, the IC50 at Histone deacetylase 1 [7] was found to be 545 nM; at Histone deacetylase 8, 360 nM; in data set [11], 152 nM. Further, the values for the inhibition at 1 µM with THP-1 [8] and in the data set with HL-60 [10] were 0% and 5%, respectively. The inhibition at 20 µM in the data set with HL-60 [1] came to 0%; in the data set with THP-1 [6] it was 8%. Also, the inhibition at 100 µM in the data set on THP-1 [2] was 89%; in the data set on HL-60 [4], 27%. Moreover, the Stabilty result in data set [9] and in [12] was “Stable” each time. Also, at Peregrin (read-out: Kd), the Kd amounted to 1500 nM.
Regarding `Cc1cc2cc(NS(=O)(=O)c3cc(C(=O)NO)ccc3Cl)ccc2n(C)c1=O`, the inhibition in data set [13] amounted to 13%; at Histone deacetylase 1 [14], 13%; in data set [15], 59%; on Histone deacetylase 1 [16] it was 31%. Moreover, the inhibition at 20 µM in the data set on HL-60 [1] amounted to 32%; with THP-1 [6], 8%. Further, the inhibition at 100 µM with THP-1 [2] was 21%; in the data set on HL-60 [4], 33%. For the same molecule, the IC50 on Histone deacetylase 8 worked out at 560 nM. In addition, the inhibition at 4 µM worked out at 29% in the data set on HL-60 [3] and 16% in the data set on THP-1 [5]. Also, on Peregrin (read-out: Kd), the Kd is 234 nM.
Molecule `O=C(CCCCCCOc1ccccc1C(=O)Nc1ncnc2[nH]cnc12)NO` returned an IC50 in [17] of 260 nM. Binding on Peregrin was put at a Kd of 2700 nM.
